The text below walks through data of ChEMBL document CHEMBL1949501, “Novel acid-type cyclooxygenase-2 inhibitors: Design, synthesis, and structure-activity relationship for anti-inflammatory drug” (Eur J Med Chem, 2012).

Structures are written as SMILES.

Assay [1] has as its target T1, Prostaglandin G/H synthase 2 (Homo sapiens, UniProt P35354).
T1 sequence (P35354 whole entry): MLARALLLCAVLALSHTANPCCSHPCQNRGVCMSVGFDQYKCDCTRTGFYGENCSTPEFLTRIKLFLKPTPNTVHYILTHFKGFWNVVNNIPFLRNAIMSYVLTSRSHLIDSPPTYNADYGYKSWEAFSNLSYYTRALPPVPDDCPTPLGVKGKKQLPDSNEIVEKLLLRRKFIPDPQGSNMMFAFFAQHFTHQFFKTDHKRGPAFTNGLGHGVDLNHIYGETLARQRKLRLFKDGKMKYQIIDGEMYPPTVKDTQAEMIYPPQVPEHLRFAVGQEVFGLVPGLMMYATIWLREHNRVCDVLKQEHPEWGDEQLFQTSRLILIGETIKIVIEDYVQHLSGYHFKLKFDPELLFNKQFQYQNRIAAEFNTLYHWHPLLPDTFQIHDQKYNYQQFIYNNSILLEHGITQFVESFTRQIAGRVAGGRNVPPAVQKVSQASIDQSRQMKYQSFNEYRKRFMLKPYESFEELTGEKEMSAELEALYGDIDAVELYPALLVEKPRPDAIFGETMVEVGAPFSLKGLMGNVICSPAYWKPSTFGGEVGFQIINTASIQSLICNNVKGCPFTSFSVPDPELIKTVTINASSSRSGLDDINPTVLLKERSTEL
As to the kind of experiment: Inhibition of COX-2-mediated 6-keto-PGF1alpha production in IL-1beta-induced HUVEC preincubated for 20 mins prior A23187 stimulation measured after 15 mins by RIA.

The target of assay [2] is COX-1/COX-2 (Homo sapiens) (UniProt P35354+P23219). As to the kind of experiment: Selectivity ratio of IC50 for COX-1-mediated TXB2 production in human platelets to IC50 for COX-2-mediated 6-keto-PGF1alpha production in IL-1beta-induced HUVEC.
In assay [3] the target is T2, Prostaglandin G/H synthase 1 (Homo sapiens, UniProt P23219). As to the kind of experiment: Inhibition of COX-1-mediated TXB2 production in human platelets preincubated for 20 mins prior A23187 stimulation measured after 15 mins by RIA.
In assay [4] the target is T1, Prostaglandin G/H synthase 2. Description: Inhibition of COX-2-mediated PGE2 production in LPS-induced human whole blood after 24 hrs by RIA. The gist of the method: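 Heparinized whole blood from healthy adult volunteers mixed with compound in DMSO (0.1–100 µM final; DMSO under 0.1%) and E. coli 0111:B4 LPS (30 µg/mL final), incubated 24 h at 37 °C to induce COX-2; PGE2 synthesis measured; IC50.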

The target in assay [5] is T2, Prostaglandin G/H synthase 1. As to the kind of experiment: Inhibition of COX-1-mediated TXB2 production in human whole blood after 30 mins post A23187 stimulation by RIA.
The test system of a further assay is Rattus norvegicus. As to the kind of experiment: Antiinflammatory activity in SPF/VAF Sprague-Dawley rat assessed as inhibition of carrageenan-induced paw oedema at 10 mg/kg, po administered 1 hr prior carrageenan challenge measured after 3 hrs by plethysmometry. The format is functional. The gist of the method:
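Male SPF/VAF Sprague-Dawley rats (Crj:CD(SD), 5 weeks, 110–130 g), fasted overnight, given carrageenan intraplantarly in the hind paw. Test compound or vehicle (5% (v/v) Tween 80 in distilled water) dosed orally at 1 mL/100 g body weight 1 h before carrageenan. Foot volume read by water-displacement plethysmometer before and 3 h after injection; percent inhibition relative to vehicle group taken as 0%.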

T2 sequence (P23219 whole entry): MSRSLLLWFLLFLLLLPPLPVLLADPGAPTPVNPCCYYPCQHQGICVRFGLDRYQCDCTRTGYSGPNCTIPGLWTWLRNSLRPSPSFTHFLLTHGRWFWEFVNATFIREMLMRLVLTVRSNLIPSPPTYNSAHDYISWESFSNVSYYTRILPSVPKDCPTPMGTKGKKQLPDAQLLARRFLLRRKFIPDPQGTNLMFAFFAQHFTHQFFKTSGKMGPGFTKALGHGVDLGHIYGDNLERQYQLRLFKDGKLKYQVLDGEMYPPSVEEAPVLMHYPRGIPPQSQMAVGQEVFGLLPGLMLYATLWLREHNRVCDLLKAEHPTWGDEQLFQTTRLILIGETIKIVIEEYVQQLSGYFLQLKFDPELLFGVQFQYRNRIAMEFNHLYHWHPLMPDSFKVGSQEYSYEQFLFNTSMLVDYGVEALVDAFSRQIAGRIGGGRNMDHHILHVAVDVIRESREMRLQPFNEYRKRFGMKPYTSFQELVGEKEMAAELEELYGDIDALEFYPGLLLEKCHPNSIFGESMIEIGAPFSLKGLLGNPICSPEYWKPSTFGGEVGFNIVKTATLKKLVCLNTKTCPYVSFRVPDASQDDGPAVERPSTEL
COX-1/COX-2 (Homo sapiens), sequence (P23219 whole entry, looked up, one chain of several): as the sequence (P23219 whole entry) above

`COc1ccc2c(CC(=O)O)c(C(=O)c3cc(C)ccn3)[nH]c2c1`: the IC50 in assay [1] was 128 nM; in assay [3] it was above 10000 nM; in assay [4] it was 1900 nM; in assay [5], above 100 µM. The Ratio IC50 in assay [2] was above 78.1.
For the molecule `CCOc1cnc(C(=O)c2[nH]c3cc(Cl)ccc3c2CC(=O)O)cc1CC`, the IC50 in assay [1] is 598 nM; in assay [3], above 10000 nM.
For the molecule `Cc1ccnc(C(=O)c2[nH]c3ccc(OC(F)(F)F)cc3c2CC(=O)O)c1`, the IC50 in assay [1] was 39.6 nM; in assay [3], 1000 nM; in assay [4] it was 1900 nM; in assay [5] it was above 100 µM.
On to `Cc1ccnc(C(=O)c2[nH]c3cc(F)ccc3c2CC(=O)O)c1`, for which the IC50 in assay [1] is 9.81 nM; in assay [3], 849 nM; in assay [4] it was 155 nM; in assay [5] it was 33.5 µM. Moreover, in the assay with Rattus norvegicus, the inhibition in vivo at 10 mg/kg is 70%. Moreover, in assay [2], the Ratio IC50 turned out to be 86.5.
On to `Cc1ccnc(C(=O)c2[nH]c3ccc(F)cc3c2CC(=O)O)c1`, for which the IC50 in assay [1] came to 5.68 nM; in assay [3] it was 150 nM; in assay [4] it was 150 nM; in assay [5], 21.4 µM. In assay [2], the Ratio IC50 is 26.4.
With `CCc1ccc2[nH]c(C(=O)c3cc(C)ccn3)c(CC(=O)O)c2c1`, the IC50 in assay [1] was 15.7 nM; in assay [3], 882 nM; in assay [4], 1600 nM; in assay [5], 47 µM.
Consider `CCc1ccc2c(CC(=O)O)c(C(=O)c3cc(C)ccn3)[nH]c2c1`, for which the half-maximal inhibitory concentration (IC50) in assay [1] was 414 nM; in assay [3], above 10000 nM.
As for `CCc1ccnc(C(=O)c2[nH]c3ccc(OC(F)(F)F)cc3c2CC(=O)O)c1`, the half-maximal inhibitory concentration (IC50) in assay [1] was 421 nM; in assay [3], above 10000 nM; in assay [4], 5700 nM; in assay [5] it was above 100 µM.
In the case of `CCc1cc(C(=O)c2[nH]c3cc(Cl)ccc3c2CC(=O)O)ncc1Cl`, the figures for the IC50 in assay [1] and in assay [3] were 30.7 nM and above 10000 nM, respectively. In addition, the Ratio IC50 in assay [2] was above 326.
In the same order, the values of `O=C(O)Cc1c(C(=O)c2cc3c(cn2)CCCC3)[nH]c2cc(Cl)ccc12` are 19.2 nM, above 10000 nM and above 521.
Turning to `Cc1ccnc(C(=O)c2[nH]c3ccc(C(C)(C)C)cc3c2CC(=O)O)c1`, the concentration for half-maximal inhibition (IC50) in assay [1] was 41.5 nM; in assay [3], 1510 nM.
With `Cc1ccnc(C(=O)c2[nH]c3cc(Cl)c(F)cc3c2CC(=O)O)c1`, the concentration for half-maximal inhibition (IC50) in assay [1] stood at 6.77 nM; in assay [3] it was 65.9 nM; in assay [4], 100 nM; in assay [5] it was 7.7 µM. Moreover, the Ratio IC50 in assay [2] is 9.73.
In the case of `COc1ccc2[nH]c(C(=O)c3cc(C)ccn3)c(CC(=O)O)c2c1`, the IC50 in assay [1] was 128 nM; in assay [3] it was 3050 nM; in assay [4], 2200 nM; in assay [5] it was above 100 µM. The Ratio IC50 in assay [2] stood at 23.8.
